HSF1 inhib = HSF1 inhibitors in luciferase reporter cells, primary screen, cell-based, NIH3T3, luminescence; NIH3T3-HGL HSE-luciferase, MG132-induced, luminescence 8 h; stronger effect = lower value; activity change, negative = inhibition, % at 7.5 µM (by protocol); 300,000 compounds, 0.77% hits; AID 2098, 2009;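 active = more than half of replicate wells show activity change below -50%, luminescence cut by over half; inconclusive = some wells, but at most half, below -50%; inactive = no replicate well below -50%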;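 note: luciferase reports HSF-1 transcriptional activity via heat shock element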
HIF activator = HIF pathway transcriptional activators, primary screen, cell-based, U2OS HRE-luciferase, luminescence; U2OS HRE-luciferase reporter; normalized: DMSO 0%, desferrioxamine 100%; activation, % at 7.5 µM (by protocol); 300,000 compounds, 0.32% hits;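 active = mean activation of at least 10% of the iron chelator positive control signal, with at least half of replicates also reaching 10%; inconclusive = mean and replicate majority disagree about reaching 10%; inactive = mean and most replicates under 10%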
HSF-1 act = HSF-1 activators, primary screen, NIH3T3-HGL cells, MG132 stress, luminescence, single point; NIH3T3-HGL HSF-1 luciferase reporter, 8 h; 100% = twice DMSO control signal; activation, % at 9 µM; 300,000 compounds, 1.7% hits;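 active = mean replicate activation of at least 50% with a set share of replicates each reaching 50%; inconclusive = only one of those two conditions met; inactive = mean below 50% and too few replicates reaching it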
T cruzi inh = inhibitors of intracellular T. cruzi growth, primary screen, luminescence, NIH3T3 host cells; T. cruzi beta-gal in NIH3T3, 90 h; AID 1885, 2009; 300,000 compounds, 1.4% hits; inhibition, % (concentration not given with the values);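 active = mean inhibition across valid replicates above about 55%, limit read from the data; inconclusive = mean below that limit but half or more replicates reach it; inactive = mean below it, under half of replicates reach it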;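 note: signal also drops with host cell toxicity which is not excluded here; higher percent means less beta-gal luminescence so fewer parasites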
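Incubation – ≥90 h infection period, 3 h prior cell attachment · System – NIH/3T3 fibroblasts plus reporter T. cruzi · Doses – compound pinned at 50 nL/well, DMSO · Read-out basis – percent inhibition of parasite-derived β-gal signal · Signal – luminescent β-galactosidase signal after 60 min lysis · Also added – 5000 T. cruzi trypomastigotes/well · Medium – Low-serum DMEM with 2% FBS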
Calb FLC = C. albicans growth inhibition with fluconazole, primary screen, CaCi-2 strain, Alamar Blue fluorescence; 300,000 compounds, 0.57% hits; C. albicans CaCi-2 + fluconazole, 48 h; growth inhibition, % (test concentration not listed); AID 1979, 2009;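 active = growth inhibition above about 58% in most replicates, limit read from the data, passing the limit was not always enough; inconclusive = exactly half the replicates above a set limit; inactive = most replicates below a set limit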;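 note: all wells also contain fluconazole at 8 µg/ml as a sub-toxic cotreatment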
Numbers stand for hits; i = inactive; ? = inconclusive; nt = no result shown; ! = not confirmed by another sample. The list is not random: actives were taken first. Their share in the collection is about 4.4%.

SMILES | HSF1 inhib | HIF activator | HSF-1 act | T cruzi inh | Calb FLC
CCN(CCNC(=O)C1CCCN(Cc2nc(-c3ccc(OC)cc3)oc2C)C1)c1ccccc1 (stereo not given) | i | i | i | 62.4 | i
COC(=O)c1ccc(/C=C2/SC(=S)N(CCCC(=O)Nc3ccccn3)C2=O)cc1 | i | i | i | i | i
COc1ccc(C(=O)/C=C/C(=O)N(Cc2ccccc2)C(C(=O)NC2CCCCC2)c2ccncc2)c(O)c1 (stereo not given) | i | i | i | i | i
CC(C)Cn1[nH]c2c3c(ccc2c1=O)C(=O)c1ccccc1C3=O | i | i | i | i | i
CCOC(=O)c1c(CSc2ccc(CC)cc2)oc2ccc(O)c(CN(C)C)c12 | i | i | i | 62.5 | i
Fc1ccc(SCCc2ccncc2)cc1 | i | i | i | 68! | i
O=C(NC(Nc1cc(C(F)(F)F)ccc1Cl)C(=O)c1ccccc1)c1ccccc1 (stereo not given) | i | i | i | 58 | i
Cc1ccc2cccc(NC(=O)C(F)(F)F)c2n1 | i | i | 215 | i | i
CCc1ccc(/C=N\NC(=O)c2ccc(Br)o2)s1 | i | i | i | i | i
CCOc1ccc(/C=C/C2=CC(C)(C)NC(=S)N2)cc1 | i | i | i | i | 109.8
CCOC(=O)C1=NOC2C3CC(C12)C1C(=O)N(CCc2ccc(OC)c(OC)c2)C(=O)C31 (stereo not given) | -71 | i | i | i | i
O=C(CSC(=S)N1CCSCC1)c1ccccc1 | i | i | 60 | i | i
O=S(=O)(Cc1ccccc1)N1CCc2ccccc21 | i | i | i | i | 100
COc1ccccc1NC(=S)N(Cc1ccccc1)Cc1cccnc1 | i | i | i | i | i
Cc1nn(Cc2ccc(C(=O)Nc3ccc(C(=O)OC(C)C)cc3)o2)c(C)c1Cl | i | i | i | 55.5 | i
C/C(=N\NC(=O)c1cc([N+](=O)[O-])cc([N+](=O)[O-])c1)c1ccco1 | i | i | i | 57 | i
CCOC(=O)c1cnc(-n2nc(C)cc2C)nc1Nc1ccc(N(C)C)cc1 | i | i | i | 62.5 | i
O=[N+]([O-])c1ccccc1S(=O)(=O)NC1CCCC1 | i | i | i | i | i
C/C(=N\Nc1ccc([N+](=O)[O-])cc1)c1cccc(N)c1 | i | nt | i | i | i
CCOc1cc(/C=N/Nc2ncnc(Cl)c2N)ccc1O | i | i | i | i | i
Cc1ccc(C(=O)/C=C/c2ccc3c(c2)OCCO3)c(O)c1 | i | i | i | i | i
O=C(NCCc1ccccc1)c1ccc2c(c1)S(=O)(=O)c1ccccc1C2=O | i | i | i | i | i
Cc1ccccc1CN1CCN(Cc2ccc3cccc(F)c3n2)CC1CCO (stereo not given) | i | i | i | i | i
COC(=O)N=Nc1c(O)[nH]c2ccc(Br)cc12 | i | i | i | i | i
O=C(COC(=O)c1ccccc1[N+](=O)[O-])c1ccc2c(c1)OCO2 | -66.4 | i | i | i | i
SMILES | HSF1 inhib | HIF activator | HSF-1 act | T cruzi inh | Calb FLC
CCNC(=S)Nc1ccc(Cc2nc3ccccc3[nH]2)cc1 | i | i | i | i | i
Fc1ccc(CN2CCN(C(=S)NCCc3ccccc3)CC2)c(Cl)c1 | i | i | i | i | i
CCc1ccc(/C=C2\SC(=S)N(CCCC(=O)Nc3ccccn3)C2=O)cc1 | ? | i | i | 62.0 | i
CN1CCN(C(=O)c2cnn(-c3ccccc3)c2NC(=O)c2ccccc2Br)CC1 | i | i | i | i | i
O=C(c1ccccc1F)N1CCN(c2ncccn2)CC1 | i | i | i | i | nt
COc1cccc(C(=O)Nc2ccc(NC(=O)C3CC=CCC3C(=O)O)cc2)c1 (stereo not given) | -52 | i | i | i | nt
CNC[C@@H](Cc1ccccc1)NC[C@@H](CC1CCCCC1)NCCCc1ccccc1 | i | i | i | i | 79
COc1ccc2oc(=O)c(-c3nc4ccccc4o3)cc2c1 | i | i | i | i | i
COc1cc(/C=C(\C#N)C(=O)N2CCOCC2)ccc1OCc1ccccc1 | i | i | i | i | i
Cc1ccc(N2CN=c3s/c(=C\c4ccccn4)c(=O)n3C2)cc1 | -52 | i | i | i | ?
CCCCC(=O)NC(c1ccccc1)c1ccc2cccnc2c1O (stereo not given) | i | 48 | i | 57 | 89
Cc1ccnc(NC(=O)Cc2ccc(-c3ccccc3)cc2)c1 | i | i | 78 | i | i
COc1ccc(NC(=O)NC(C)c2ccccc2)cc1 (stereo not given) | nt | nt | nt | nt | 100
CCOc1c2ccc(C(=O)N[C@H](C)C3CCCCC3)cc2nn1CC | i | i | i | i | i
CCCC(=O)NC(c1ccc(OC)cc1)c1ccc2cccnc2c1O (stereo not given) | i | 74 | i | 74 | 102
CCC(=O)Nc1ccc(NC(=O)c2ccco2)c(OC)c1 | i | i | i | i | i
Cc1ccc(CNC(=O)C2CCN(C(=O)Nc3ccc(C)cc3)CC2)cc1 | i | i | i | i | i
Cc1nonc1C(=O)N/N=C/c1ccc([N+](=O)[O-])o1 | i | i | i | i | 82
O=C(O)C1CCCN1S(=O)(=O)c1cccc2nsnc12 (stereo not given) | i | i | i | i | i
CC(C)OC(=O)Nc1ccc(Oc2c(F)c(F)c(F)c(F)c2F)cc1 | i | i | i | i | i
C=CCOc1cccc(C(=O)N(C)C2CCCN(Cc3ccccc3F)C2)c1 (stereo not given) | i | i | i | i | i
Cc1cccc(NC(=S)NC(NC(=O)OCc2ccccc2)C(Cl)(Cl)Cl)c1 (stereo not given) | i | i | i | 57.0 | i
CCCN(CCC)CCCNC(=S)Nc1ccc2nc(N3CCN(C)CC3)cc(C)c2c1 | i | i | i | 57 | i
COC(=O)C1=C(C)N(CCCC(=O)O)C(=O)NC1c1ccccc1Cl (stereo not given) | -64 | i | i | i | i
CC(C)C(=O)Nc1nnc(S(=O)(=O)N2c3ccccc3CC2C)s1 (stereo not given) | i | i | i | i | i
SMILES | HSF1 inhib | HIF activator | HSF-1 act | T cruzi inh | Calb FLC
CC(C)(CN1CCN(C(c2ccccc2)c2ccccc2)CC1)NS(=O)(=O)c1ccccc1 | i | i | i | 62 | i
Cn1nc([N+](=O)[O-])nc1Oc1ccc2ccccc2c1 | i | i | i | i | i
O=C(NNC(=O)c1ccccc1O)c1ccc(-c2ccc([N+](=O)[O-])cc2)o1 | i | i | i | i | 90.9
CCCCOc1c(C(=O)Nc2ccccc2)nnn1-c1ccccc1 | i | i | i | i | i
CCOC(=O)C1CCN(S(=O)(=O)c2c(Cl)ccc3nonc23)CC1 | i | i | 197.3 | 64.1 | i
FC(F)(F)c1cnc(Sc2nnc(-c3cccs3)n2CC2CCCO2)c(Cl)c1 (stereo not given) | i | i | i | i | i
CN(C)c1cc(Nc2ccc(O)cc2)c([N+](=O)[O-])c2nonc12 | i | i | i | i | i

Screens as filed in PubChem BioAssay.
